Experimental data reported in ChEMBL document CHEMBL4665801, “Pyrazole-Based Lactate Dehydrogenase Inhibitors with Optimized Cell Activity and Pharmacokinetic Properties” (J Med Chem, 2020).
Active and inactive are the calls of the source. The rule behind the calls is not given here.

Tests used:
[1] = biological target: T1, L-lactate dehydrogenase A chain (Homo sapiens, UniProt P00338); test: Inhibition of recombinant human LDHA using sodium pyruvate as substrate preincubated for 5 mins followed by diaphorase/resazurin addition and measured after 20 mins by fluorescence based assay
Sus scrofa = species on record: Sus scrofa; test: Inhibition of porcine heart MDH using malic acid as substrate preincubated for 10 mins followed by substrate addition and measured after 5 mins by resazurin based fluorescence based assay; settings: time 15.0 min
MIA PaCa-2 = test: Cytotoxicity against human MIA PaCa-2 cells assessed as reduction in cell viability after 48 hrs by CellTiter-Glo assay; type: functional, cell-based; settings: MIA PaCa-2, 48 h
[2] = biological target: T1, L-lactate dehydrogenase A chain; test: Inhibition of GS[HiBiT]GS-tagged LDHA (unknown origin) expressed in HEK-293T cells measured after 1 hr by […]; type: cell-based
Outline: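 HEK293T cells were transiently transfected for 24 h with CMV-driven LDHA carrying a C-terminal GS[HiBiT]GS tag, then reseeded at 2500 cells/well in DPBS with Ca/Mg and 1 g/L glucose. […] Cells were lysed with NP40, and 11S (100 nM final) plus furimazine was added.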

[3] = biological target: L-lactate dehydrogenase B chain (Homo sapiens) (UniProt P07195); test: Inhibition of recombinant human LDHB using sodium pyruvate as substrate preincubated for 5 mins followed by diaphorase/resazurin addition and measured after 20 mins by fluorescence based assay
L-lactate dehydrogenase B chain (Homo sapiens), sequence (P07195 2-334 limits assumed): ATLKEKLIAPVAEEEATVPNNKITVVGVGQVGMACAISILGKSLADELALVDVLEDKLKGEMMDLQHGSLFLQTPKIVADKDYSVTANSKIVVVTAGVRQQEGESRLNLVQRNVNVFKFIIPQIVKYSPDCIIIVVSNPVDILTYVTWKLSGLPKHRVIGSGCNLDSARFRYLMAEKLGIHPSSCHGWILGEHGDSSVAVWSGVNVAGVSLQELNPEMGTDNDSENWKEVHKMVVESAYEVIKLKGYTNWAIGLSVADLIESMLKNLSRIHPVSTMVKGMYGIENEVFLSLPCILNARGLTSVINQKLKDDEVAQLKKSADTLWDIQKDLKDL

[4] = biological target: T1, L-lactate dehydrogenase A chain; test: Inhibition of LDHA in human A673 cells assessed as decrease in lactate production incubated for 2 hrs by lactate oxidase-coupled fluorescence based assay; type: cell-based
[5] = biological target: T1, L-lactate dehydrogenase A chain; test: Inhibition of LDHA in human MIA PaCa-2 cells assessed as decrease in lactate production incubated for 2 hrs by lactate oxidase-coupled fluorescence based assay; type: cell-based
A673 = test: Cytotoxicity against human A673 cells assessed as reduction in cell viability after 48 hrs by CellTiter-Glo assay; type: functional, cell-based; settings: A673, 48 h

| Structure (SMILES) | IC50 [1] [nM] | inhibition (Sus scrofa) | IC50 (MIA PaCa-2) [nM] | IC50 [2] [nM] | inhibition [3] | IC50 [4] [nM] | IC50 [5] [nM] | IC50 (A673) [nM] |
| --- | --- | --- | --- | --- | --- | --- | --- | --- |
| NS(=O)(=O)c1ccc(Cc2c(-c3ccc(F)c(C#CCC4CC4)c3)nn(-c3nc(C(=O)O)cs3)c2CC2CC2)cc1F | 31 | inactive | 1030 | 89 | Active | 234 | 259 | 1020 |
| NS(=O)(=O)c1ccc(Cc2c(-c3cccc(-c4ccccc4)c3)nn(-c3nc(C(=O)O)cs3)c2CC(F)(F)F)cc1 | 274 | inactive | 3170 | 15800 | Active | 9720 | 19400 | 148 |
| CC(C)CC#Cc1cc(-c2nn(-c3nc(C(=O)O)cs3)c(CC3CC3)c2Cc2ccc(S(N)(=O)=O)c(F)c2)ccc1F | 54 | inactive | 909 | 89 | Active | 284 | 487 | 935 |
| NS(=O)(=O)c1ccc(Cc2c(-c3ccc(F)c(C#CC(F)(F)F)c3)nn(-c3nc(C(=O)O)cs3)c2CC2CC2)cc1F | 450 | inactive | > 30000 | 14000 | Active | > 30000 | > 30000 | > 30000 |
| COCC#Cc1cc(-c2nn(-c3nc(C(=O)O)cs3)c(CC3CC3)c2Cc2ccc(S(N)(=O)=O)c(F)c2)ccc1F | 8 | inactive | 1090 | 119 | Active | 769 | 525 | 1220 |
| CCCCC#Cc1cc(-c2nn(-c3nc(C(=O)O)cs3)c(CC3CC3)c2Cc2ccc(S(N)(=O)=O)c(F)c2)ccc1F | 50 | inactive | 845 | 106 | Active | 405 | 298 | 773 |
| CC(F)C#Cc1cc(-c2nn(-c3nc(C(=O)O)cs3)c(CC3CC3)c2Cc2ccc(S(N)(=O)=O)c(F)c2)ccc1F (configuration not stated) | 14 | inactive | 1020 | 127 | Active | 800 | 822 | 1130 |
| Cc1cc(C)c(C#Cc2cccc(-c3nn(-c4nc(C(=O)O)cs4)c(CC4CC4)c3Cc3ccc(S(N)(=O)=O)c(F)c3)c2)s1 | 137 | inactive | 533 | 201 | Active | 345 | 218 | 528 |
| NS(=O)(=O)c1ccc(Cc2c(-c3cccc(C#Cc4ccc(C(F)(F)F)s4)c3)nn(-c3nc(C(=O)O)cs3)c2CC2CC2)cc1F | 434 | inactive | 803 | 113 | Active | 485 | 337 | 833 |
| NS(=O)(=O)c1ccc(Cc2c(-c3cccc(-c4ccccc4)c3)nn(-c3nc(C(=O)O)cs3)c2CCC2CC2)cc1 | 36 | inactive | 6200 | 727 | Active | 509 | 804 | 1960 |
| Cc1ncc(C#Cc2cccc(-c3nn(-c4nc(C(=O)O)cs4)c(CCC4CC4)c3Cc3ccc(S(N)(=O)=O)c(F)c3)c2)s1 | 24 | inactive | 218 | 17800 | Active | 434 | 334 | 218 |
| Cc1ccc(/C=C/c2cccc(-c3nn(-c4nc(C(=O)O)cs4)c(CC4CC4)c3Cc3ccc(S(N)(=O)=O)c(F)c3)c2)s1 | 52 | inactive | 471 | 158 | Active | 357 | 331 | 452 |
| NS(=O)(=O)c1ccc(Cc2c(-c3ccc(F)c(-c4ccccc4)c3)nn(-c3nc(C(=O)O)cs3)c2CC2CC2)cc1F | 23 | inactive | 3420 | 141 | Active | 465 | 585 | 1340 |
| NS(=O)(=O)c1ccc(Cc2c(-c3cccc(C#Cc4ccc(Cl)s4)c3)nn(-c3nc(C(=O)O)cs3)c2CC2CC2)cc1F | 167 | inactive | 556 | 113 | Active | 218 | 408 | 452 |
